This is an account of results in ChEMBL document CHEMBL4765333, “Novel NO-releasing scopoletin derivatives induce cell death via mitochondrial apoptosis pathway and cell cycle arrest” (Eur J Med Chem, 2020).

Data set [1] has as its system MCF7. As to the kind of experiment: Antiproliferative activity against human MCF7 cells assessed as inhibition of cell growth rate at 10 uM measured after 48 hrs by MTT assay. It counts as functional. Put shortly: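 MCF-7 cells in DMEM with 10% FBS exposed to a single 10 µM concentration for 48 h. Read-out by MTT (0.5 mg/ml, 4 h, DMSO dissolution, A570). Inhibition rate given versus untreated control as mean ± SD, n = 3.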

A short description of data set [2]: Anticancer activity against human MDA-MB-231 cells assessed as inhibition of cell proliferation measured after 48 hrs by MTT assay. The conditions noted are these: MDA-MB-23, 48 h. The class given is functional, cell-based. A digest of the protocol: (§1)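 Cells seeded at ~5,000/well, grown 24 h to partial monolayer, then exposed 48 h at 37°C, 5% CO2 to 0.5, 1, 2, 4, 10 and 20 µM (DMSO ≤0.1%). MTT final 0.5 mg/ml for 4 h, formazan dissolved in DMSO, A570. Survival expressed as % of untreated control; IC50 from dose-response curves; three independent experiments. MDA-MB-231, MCF-7, HepG2 in DMEM; A549 and LO-2 in RPMI-1640; 10% FBS.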

Data set [3] has as its system MCF7. As to the kind of experiment: Anticancer activity against human MCF7 cells assessed as inhibition of cell proliferation measured after 48 hrs by MTT assay. The conditions noted are these: MCF7, 48 h. It counts as functional, cell-based. A digest of the protocol: as §1
Data set [4] deals with HepG2. Briefly: Anticancer activity against human HepG2 cells assessed as inhibition of cell proliferation measured after 48 hrs by MTT assay. The class given is functional, cell-based. The conditions noted are these: HepG2, 48 h. A digest of the protocol: as §1
Data set [5] has as its system A549. Briefly: Anticancer activity against human A549 cells assessed as inhibition of cell proliferation measured after 48 hrs by MTT assay. It counts as functional, cell-based. The conditions noted are these: A549, 48 h. Put shortly: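 Cells seeded at ~5,000/well, grown 24 h to partial monolayer, then exposed 48 h at 37°C, 5% CO2 to 0.5, 1, 2, 4, 10 and 20 µM (DMSO ≤0.1%). MTT final 0.5 mg/ml for 4 h, formazan dissolved in DMSO, A570. Survival expressed as % of untreated control; IC50 from dose-response curves; three independent experiments.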

Data set [6] has as its system L02. Briefly: Cytotoxicity against human L02 cells assessed as reduction in cell viability measured after 48 hrs by MTT assay. The class given is cell-based. The conditions noted are these: L02, 48 h. Put shortly: as §1
The nature of data set [7]: Prodrug release in human MDA-MB-231 cells assessed as increase in intracellular NO level at 25 uM measured after 2.5 hrs by total nitric oxide assay. The class given is ADME, cell-based. The conditions noted are these: mda-mb-23, 2.5 h. A digest of the protocol: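 MDA-MB-231 (2×10^5 cells/well) cultured 24 h, then treated 2.5 h with compound at 25 µM or DMSO. Cells harvested, lysed in nitric oxide assay buffer 1 h on ice; lysate NO quantified with a total nitric oxide assay kit. Mean ± SD, n = 3.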

Data set [8] can be described thus: Anticancer activity against human MDA-MB-231 cells assessed as inhibition of cell proliferation measured after 48 hrs in presence of 3-amino-7-hydroxy-6-methoxy-2H-chromen-2-one by MTT assay. It counts as functional, cell-based. The conditions noted are these: MDA-MB-23, 48 h. A digest of the protocol:
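MDA-MB-231 cells in DMEM with 10% FBS, ~5,000 cells/well, 24 h attachment, then compound for 48 h at 37°C, 5% CO2. MTT 0.5 mg/ml final for 4 h, DMSO solubilization, absorbance 570 nm; inhibition relative to untreated cells; experiments done three times.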

Data set [9] in a line: Prodrug release in human MDA-MB-231 cells assessed as increase in intracellular NO level at 10 uM measured after 2.5 hrs by DAF-FM DA reagent based scanning electron microscopy. The conditions noted are these: mda-mb-231, 2.5 h, in the assay text read “laser scanning confocal microscopy” for “scanning electron microscopy”. It counts as ADME, cell-based. A digest of the protocol:
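After 24 h growth at 5×10^4 cells/well, MDA-MB-231 cells loaded with DAF-FM DA (5 µM) 30 min at 37°C, 5% CO2, PBS-washed, then incubated 2.5 h with compound at 1 or 10 µM (scopoletin at 10 µM). NO fluorescence imaged by laser scanning confocal microscopy.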

Molecules are shown by their SMILES.

On to `COc1cc2cc(NC(C)=O)c(=O)oc2cc1OCCCCOc1no[n+]([O-])c1S(=O)(=O)c1ccccc1`, for which the inhibition at 10 µM in data set [1] came to 80.4%. The IC50 in data set [2] worked out at 3.15 µM; in [3], 3.44 µM; in [4], 3.29 µM; in [5], 7.19 µM; in data set [6] it was 9.19 µM. The Drug metabolism entry in [7] was “Metabolite_Detected”.

For the compound `O=S(=O)(c1ccccc1)c1c(OCCCO)no[n+]1[O-]`, the IC50 was found to be 7.25 µM in [2] and 6.36 µM in data set [8].

Turning to `COc1cc2cc(N)c(=O)oc2cc1OCCCCOc1no[n+]([O-])c1S(=O)(=O)c1ccccc1`, in data set [1], the inhibition at 10 µM stood at 89%. For the same compound, the half-inhibitory concentration (IC50) in [2] is 1.93 µM; in data set [3], 2.28 µM; in data set [4], 2.64 µM; in data set [5] it was 5.03 µM; in data set [6], 8.63 µM. Besides, the Drug metabolism result in data set [7] is reported as “Metabolite_Detected”.

For `COc1cc2cc(N)c(=O)oc2cc1OCCCCCCOc1no[n+]([O-])c1S(=O)(=O)c1ccccc1`, the inhibition at 10 µM in data set [1] came out at 84.4%. Moreover, the IC50 in data set [2] is 2.93 µM; in data set [3] it was 3.14 µM; in [4], 3.06 µM; in data set [5] it was 8.06 µM; in data set [6], 10.3 µM. In data set [7], the Drug metabolism result was “Metabolite_Detected”.

`COc1cc2ccc(=O)oc2cc1OCCOc1no[n+]([O-])c1S(=O)(=O)c1ccccc1`: in [1], the inhibition at 10 µM came out at 89.2%. The IC50 in data set [2] was 2.86 µM; in data set [3], 3.54 µM; in [4], 3.61 µM; in data set [5] it was 7.24 µM; in [6], 10.9 µM. In data set [7], the Drug metabolism entry is “Metabolite_Detected”.

On to `COc1cc2ccc(=O)oc2cc1O` [SCOPOLETIN], for which the inhibition at 10 µM in data set [1] worked out at 7.95%. For the same compound, the IC50 in [2], in data set [3], in [4], in [5] and in data set [6] was above 25 µM throughout. Moreover, the Drug metabolism result in [9] was “Metabolite_Notdetected”.

For the compound `COc1cc2cc(NC(C)=O)c(=O)oc2cc1OCCOc1no[n+]([O-])c1S(=O)(=O)c1ccccc1`, the inhibition at 10 µM in [1] is 83.7%. For the same compound, the IC50 in [2] is 4.99 µM; in [3], 6.89 µM; in data set [4], 4.83 µM; in data set [5], 8.79 µM; in data set [6] it was 10.2 µM. In data set [7], the Drug metabolism result is “Metabolite_Detected”.

As to `COc1cc2cc(N)c(=O)oc2cc1OCCCCCOc1no[n+]([O-])c1S(=O)(=O)c1ccccc1`, the inhibition at 10 µM in [1] is 88.8%. In addition, the IC50 in data set [2] worked out at 2.4 µM; in [3], 2.62 µM; in [4] it was 3.46 µM; in data set [5], 6.88 µM; in data set [6], 12.2 µM. The Drug metabolism result in [7] is “Metabolite_Detected”.

Consider `COc1cc2cc(NC(C)=O)c(=O)oc2cc1O`, for which the inhibition at 10 µM in data set [1] is 5.21%.

`COc1cc2cc(NC(C)=O)c(=O)oc2cc1OCCCOc1no[n+]([O-])c1S(=O)(=O)c1ccccc1`: the inhibition at 10 µM in [1] came out at 88.5%. Further, the IC50 in [2] worked out at 3.81 µM; in [3] it was 2.4 µM; in data set [4], 2.82 µM; in [5], 9.81 µM; in data set [6], 8.36 µM. For the same compound, the Drug metabolism result in data set [7] was “Metabolite_Detected”.

Turning to `COc1cc2cc(N)c(=O)oc2cc1O`, the inhibition at 10 µM in [1] is 7.13%. Also, the IC50 in data set [2] is above 25 µM.

`COc1cc2cc(N)c(=O)oc2cc1OCCOc1no[n+]([O-])c1S(=O)(=O)c1ccccc1`: the inhibition at 10 µM in data set [1] is 88.5%. Moreover, the concentration for half-maximal inhibition (IC50) in [2] was 2.46 µM; in [3], 2.77 µM; in [4], 3.06 µM; in data set [5], 5.91 µM; in data set [6], 9.82 µM. The Drug metabolism entry in data set [7] is “Metabolite_Detected”.

Regarding `COc1cc2ccc(=O)oc2cc1OCCCCCOc1no[n+]([O-])c1S(=O)(=O)c1ccccc1`, the inhibition at 10 µM in [1] turned out to be 87.1%. The IC50 stood at 3.17 µM in data set [2]; 3.85 µM in data set [3]; 3.42 µM in data set [4]; 10.6 µM in data set [5]; 8.86 µM in data set [6]. In addition, the Drug metabolism result in data set [7] is reported as “Metabolite_Detected”.

Turning to `COc1cc2ccc(=O)oc2cc1OCCCCOc1no[n+]([O-])c1S(=O)(=O)c1ccccc1`, the inhibition at 10 µM in data set [1] was 84.4%. Besides, the IC50 in data set [2] came to 2.79 µM; in data set [3] it was 3.04 µM; in data set [4] it was 3.25 µM; in [5], 6.14 µM; in data set [6], 9.33 µM. The Drug metabolism entry in data set [7] was “Metabolite_Detected”.

For the compound `COc1cc2cc(NC(C)=O)c(=O)oc2cc1OCCCCCCOc1no[n+]([O-])c1S(=O)(=O)c1ccccc1`, the inhibition at 10 µM in data set [1] turned out to be 48.6%. The half-maximal inhibitory concentration (IC50) in [2] amounted to 7.89 µM; in data set [3], 11.3 µM; in [4], 6.59 µM; in [5] it was 15 µM; in [6], 17.3 µM. In addition, the Drug metabolism result in data set [7] is reported as “Metabolite_Detected”.

On to `COc1cc2cc(NC(C)=O)c(=O)oc2cc1OCCCCCOc1no[n+]([O-])c1S(=O)(=O)c1ccccc1`, for which, in data set [1], the inhibition at 10 µM was found to be 73.6%. Moreover, the IC50 was determined as 4.34 µM in [2]; 6.27 µM in [3]; 5.42 µM in [4]; 11.4 µM in [5]; 13.8 µM in data set [6]. The Drug metabolism result in data set [7] is “Metabolite_Detected”.

For the compound `COc1cccc2c1C(=O)c1c(O)c3c(c(O)c1C2=O)C[C@@](O)(C(=O)CO)C[C@@H]3O[C@H]1C[C@H](N)[C@H](O)[C@H](C)O1` [DOXORUBICIN], the half-inhibitory concentration (IC50) in data set [2] was determined as 0.55 µM; in data set [3], 0.6 µM; in [4] it was 0.62 µM; in data set [6], 0.59 µM.

`COc1cc2ccc(=O)oc2cc1OCCCCCCOc1no[n+]([O-])c1S(=O)(=O)c1ccccc1`: in data set [1], the inhibition at 10 µM was determined as 84.8%. For the same compound, the half-maximal inhibitory concentration (IC50) in data set [2] was 3.35 µM; in [3], 4.48 µM; in data set [4], 3.79 µM; in [5], 9.43 µM; in data set [6] it was 12.4 µM. In addition, the Drug metabolism result in [7] is reported as “Metabolite_Detected”.

On to `COc1cc2ccc(=O)oc2cc1OCCCOc1no[n+]([O-])c1S(=O)(=O)c1ccccc1`, for which the inhibition at 10 µM in data set [1] amounted to 88.6%. Further, the IC50 in [2] amounted to 1.85 µM; in data set [3], 2.27 µM; in data set [4], 2.9 µM; in data set [5], 5.45 µM; in data set [6] it was 7.82 µM.
